Rows were chosen to be rich in hits. Some 2.1% of all compounds tested hit in one or more screens of this group.
CXCR6 inh = inhibitors of human CXCR6 receptor; CHO-K1 PathHunter CXCR6 beta-arrestin, luminescence; inhibition, % at 20 µM; O00574; 360,000 tested, 0.36% active; in the data active = inhibition above about 34%, passing the limit was not always enough;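 also: antagonist mode with CXCL16 agonist at 10 nM final; 0% = 10 nM CXCL16 with DMSO and 100% = unstimulated wells without agonist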
EBI2 antag = antagonists of human EBI2 receptor | EBI2 beta-arrestin recruitment, luminescence, 7a,25-OHC stimulated | inhibition, % at 5 µM | 360,000 tested, 0.81% active | AID 651636; in the data active = inhibition above about 38%;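 also: enzyme fragment complementation signal reports receptor beta-arrestin coupling in cells; 0% = agonist plus DMSO wells and 100% = wells without agonist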
CCR6 antagonist = antagonists of human CCR6 receptor | CHO-K1 CCR6 PathHunter beta-arrestin, luminescence, CCL20-stimulated | inhibition, % at 20 µM | 340,000 tested, 0.49% active | AID 493098;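 active = compounds whose inhibition of the agonist-driven luminescence signal at 20 µM reaches about 50%, limit read from the data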;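 also: cells stimulated with CCL20 at 14 nM final; plate controls were DMSO with CCL20 for no effect and DMSO without agonist for full effect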
Target sequence (P51684 whole entry, looked up): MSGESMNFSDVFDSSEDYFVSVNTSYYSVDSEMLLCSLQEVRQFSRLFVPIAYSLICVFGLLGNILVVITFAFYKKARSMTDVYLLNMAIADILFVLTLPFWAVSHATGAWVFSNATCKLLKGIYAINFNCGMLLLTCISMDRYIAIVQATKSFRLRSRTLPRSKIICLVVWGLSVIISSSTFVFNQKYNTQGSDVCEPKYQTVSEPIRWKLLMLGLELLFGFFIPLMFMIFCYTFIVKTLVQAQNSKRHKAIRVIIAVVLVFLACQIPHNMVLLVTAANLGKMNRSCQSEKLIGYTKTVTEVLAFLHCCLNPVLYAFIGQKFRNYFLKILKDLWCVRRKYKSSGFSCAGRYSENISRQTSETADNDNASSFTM
APJ agonist = agonists of human APJ apelin receptor. CHO-K1 APJ PathHunter beta-arrestin, luminescence; 0% DMSO wells, 100% apelin. activation, % at 20 µM. 330,000 tested, 0.11% active. P35414;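 active = activation more than six SD over the plate average, tested at 20 µM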;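 also: 0% = DMSO alone and 100% = apelin-13 at 10 nM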
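Test system – PathHunter CHO-K1 APJ (AGTRL-1) beta-arrestin reporter cells · Input – 1000 cells/well · Compound – single test compound dose, 20 µM final, 1% DMSO · Times – compound stimulation 90 min at 25 °C, detection 60 min · Technique – beta-gal luminescence · Read-out basis – APJ–arrestin association signal · Control set – negative DMSO alone, positive Apelin-13 at 10 nM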
HTR2A ag = agonists of mouse serotonin 5-HT2A receptor (HTR2A). CHO-K1 mHTR2A beta-arrestin complementation, luminescence; percent of 30 µM serotonin response. activation, % at 7.6 µM. 360,000 tested, 0.66% active. AID 624169;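 active = activation above a run cutoff, the mean activation of all tested compounds plus 3 SD, cut at about 14% in these data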;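 also: 0% = plate median of compound wells and 100% = 30 µM serotonin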
APJ antagonist = APJ receptor antagonism; P35414; inhibition, % at 20 µM; AID 2521; 330,000 tested, 0.32% active; CHO-K1 APJ beta-arrestin complementation, luminescence;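 active = inhibition above about 40% at 20 µM, limit read from the data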;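 also: cells challenged with 10 nM apelin-13 agonist together with compound; plate controls were apelin-13 plus DMSO wells for no effect and DMSO wells lacking apelin-13 for full effect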
APJ ag confirm = APJ receptor agonism confirmation; shares compounds with APJ agonist; CHO-K1 APJ PathHunter beta-arrestin, luminescence; activation, % at 20 µM; 310 tested, 10% active; AID 2764;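 active = activation above 40%, taking the highest of four retests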;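 also: plate controls were DMSO wells for no effect and apelin-13 at 10 nM for full effect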
APJ antag confirm = confirmation of human APJ apelin receptor antagonists; shares compounds with APJ antagonist; APJ beta-arrestin recruitment, luminescence, antagonist mode; 950 tested, 66% active; inhibition, % at 20 µM; in the data active = inhibition above about 50%
* marks the source's active call; other numbers are inactive results; . = not tested or not shown; ! = not confirmed by another sample.

SMILES	CXCR6 inh	EBI2 antag	CCR6 antagonist	APJ agonist	HTR2A ag	APJ antagonist	others
CC(=O)O/C(=C1\CC2C3CC=C4CC(OC(C)=O)CCC4(C)C3CCC2(C)C1=O)C(F)(F)F (stereo unspecified)	62*	6	83*	.	-3	.
CC(=O)NCCc1c[nH]c2ccccc12	2	-5	-17	-4	-3	5
CC(C)CCn1c(N)c(C(=O)OCC2CCCO2)c2nc3ccccc3nc21 (stereo unspecified)	23	7	14	-4	9	50*	APJ antag confirm=53*
CCOC(=O)[C@]12Cc3cc(OC)ccc3[C@H]1N(C1CCCCC1)C(=O)c1cc(OC)ccc12	6	3	.	.	7	.
Oc1ccc2c3c1OC1c4[nH]c5ccccc5c4C[C@@]4(O)C(C2)N(CC2CC2)CC[C@]314 (stereo partly specified)	8	0	9	-2	0	13
CC[n+]1c(-c2ccccc2)c2cc(N)ccc2c2ccc(N)cc21	14	-35	-2	.	-7	.
COC(=O)C1=C(c2cccc(Cl)c2)C[C@@H]2CC[C@H]1N2C(=O)N1CCCC1	3	12	11	-1	-1	4
CCN1/C(=C\C=C\C2=[N+](CC)c3ccccc3C2(C)C)C(C)(C)c2ccccc21	63*	6	61*	-18	-8	54*	APJ antag confirm=106*
CC[C@H](C)C1OC(=O)[C@@H](C)[C@@H](CC)NC(=O)[C@H](C)N(C)C(=O)C(C)(C)C(=O)C(C)NC(=O)[C@H](Cc2ccc(OC)cc2)N(C)C(=O)[C@H](C(C)C)N(C)C(=O)CNC(=O)[C@H](CC(C)C)N(C)C(=O)CNC1=O (stereo partly specified)	8	-84	.	.	21*	.
O=[N+]([O-])c1ccc(N2CCCCC2)c2ncccc12	10	15	12	-7	-4	-2
COC(=O)[C@@H]1[C@@H](C(=O)OC)C2(c3ccccc3-c3ccccc32)N(c2ccc(Cl)cc2)N1C#N	22	45*	29	6	-1	18
CN1C(=O)C(=Cc2ccc(N3CCCCCC3)o2)C(=O)N(C)C1=S	19	12	34	-6	-3	47*	APJ antag confirm=79*
CCCCCCn1c(=O)c(C(=O)Nc2ncccc2O)c(O)c2ccccc21	-1	-6	2	2	6	-17
O=P(O)(Oc1ccccc1)OC(c1ccccc1)C(F)(F)C(F)(F)F (stereo unspecified)	1	-3	-6	-2	3	-4
COc1ccc(CN2C(=O)NC(=O)/C(=C\c3ccco3)C2=O)cc1	-16	0	15	18*	2	5	APJ ag confirm=13
Cc1cc(C)cc(N2C(=O)NC(=O)/C(=C\C=C\c3ccco3)C2=O)c1	18	3	24	.	4	.
CCOc1ccc2nc(N=Nc3c(O)[nH]c(=S)[nH]c3=O)sc2c1	29	11	50*	-6	2	56*
COc1ccc(N2C(=O)/C(=C/C=C/c3ccccc3[N+](=O)[O-])C(=O)NC2=S)cc1	.	.	59*	2	.	-1
Cn1cccc1CN1CCN(C(=O)COc2ccccc2)CC1	3	13	-18	-3	-4	12
CCC1CCCCN1CC(=O)c1ccc(OC(F)F)cc1 (stereo unspecified)	8	-1	25	-5	-2	44*	APJ antag confirm=52*
CCC(=O)[C@@H](C)[C@@H](O)[C@H](C)C[C@@H](C)C1OC(=O)C[C@@]2(O)CC=C(C)C(O2)C(C)=CCCC[C@H](O[C@H]2C[C@@H](OC(N)=O)[C@H](O)[C@@H](C)O2)C=C[C@H](C)C[C@H]1C (stereo partly specified)	-16	36	.	.	3	.
COc1ccc(C(CNC(=O)c2ccc3c(c2)CCC3)N(C)C)cc1 (stereo unspecified)	2	0	24	-2	-5	-3
COc1ccc(CCNCc2ccccn2)cc1OC	-4	-9	-31	-1	4	-14
C[C@]12CCC3C(CCC4=C/C(=N/OCC(=O)NC(CCC(N)=O)C(=O)O)CC[C@@]43C)C1CCC2O (stereo partly specified)	0	-11	-5	-3	5	0
CCOC(=O)[C@]12Cc3cc(Cl)ccc3[C@H]1N(C)C(=O)c1ccccc12	9	1	.	.	-2	.
SMILES	CXCR6 inh	EBI2 antag	CCR6 antagonist	APJ agonist	HTR2A ag	APJ antagonist	others
O=c1cccc2n1CC1CC2CN(C(c2ccccc2)c2sc3ncnn3c2O)C1 (stereo unspecified)	5	-4	-8	-4	-2	4
CCCCCn1c(N)c(C(=O)NCc2cccs2)c2nc3ccccc3nc21	.	.	12	-7	.	45*	APJ antag confirm=47
CC12CCCCC1=NC(c1ccc(Br)cc1)N2O (stereo unspecified)	34	-6	55*	-12	2	51*	APJ antag confirm=39
Cc1cc(Cl)ccc1OCC(=O)O	0	-12	2	10	-1	-9
Cc1cc(C=C2C(=O)NC(=S)NC2=O)c(C)n1-c1ccc2c(c1)OCO2	-2	-2	35	6	16*	5
OC(CNCCc1c[nH]c2ccccc12)C(F)(F)F (stereo unspecified)	2	-9	15	-2	-3	-10
NC(N)=N/N=C/c1cn(-c2ccccc2)nc1-c1cccs1	-18	-16	3	11*	-8	-40
OC(COCc1ccc(Cl)cc1)CN1CC=C(c2ccccc2)CC1 (stereo unspecified)	-13	-3	-3	1	19*!	7
CC(C)CN1CCN(Cc2c(F)cccc2Cl)CC1CCO (stereo unspecified)	-8	-16	13	-3	-1	4
O=C1/C(=C/c2ccccc2)C[C@@]2(O)[C@H]3Cc4ccc(O)c5c4[C@@]2(CCN3CC2CC2)C1O5 (stereo partly specified)	58*	55*	80*	-9	1	56*	APJ antag confirm=93*
N#C[C@H](O[C@@H]1O[C@H](CO[C@@H]2O[C@H](CO)[C@@H](O)[C@H](O)[C@H]2O)[C@@H](O)[C@H](O)[C@H]1O)c1ccccc1	-6	-10	8	-2	0	7
C/C1=C\[C@@H](C)C/C=C/[C@H]2[C@@H]3O[C@]3(C)[C@@H](C)[C@H]3[C@H](Cc4c[nH]c5ccccc45)NC(=O)[C@]32C(=O)/C=C/C(=O)[C@@H]1O	-1	-44	43	-1	22*	9
N#CC1c2ccccc2-n2nncc2CN1Cc1cc(Cl)cc(Cl)c1 (stereo unspecified)	26	43*	41	.	-8	.
CCCCn1c(N)c(C(=O)NCc2cccs2)c2nc3ccccc3nc21	1	15	6	-9	-4	49*	APJ antag confirm=6

Screens from PubChem.
